Results gathered from unrelated publications.
Each line is one published result; the experiments were not run side by side.
Target: Phosphorylase b kinase gamma catalytic chain, liver/testis isoform (PHKG2, Homo sapiens, UniProt P15735)
Residues used in one study (P15735 1-406): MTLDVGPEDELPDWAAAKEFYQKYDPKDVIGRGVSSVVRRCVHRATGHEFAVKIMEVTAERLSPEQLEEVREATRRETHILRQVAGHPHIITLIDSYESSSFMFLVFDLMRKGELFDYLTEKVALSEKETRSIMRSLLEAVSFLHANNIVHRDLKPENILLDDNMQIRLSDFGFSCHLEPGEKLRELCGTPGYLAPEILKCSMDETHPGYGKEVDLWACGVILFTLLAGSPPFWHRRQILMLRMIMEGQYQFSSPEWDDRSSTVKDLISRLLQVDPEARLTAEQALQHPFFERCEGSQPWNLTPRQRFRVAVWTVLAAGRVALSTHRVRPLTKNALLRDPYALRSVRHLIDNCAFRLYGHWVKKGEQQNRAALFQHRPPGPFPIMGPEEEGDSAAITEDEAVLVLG

N[C@@H]1CCN(c2nccc(-c3cnn4ncccc34)n2)C1 — remaining binding (binding; 1 µM): 84%
N#CC1(c2ccccn2)CCN(Cc2cc(C(=O)N3CCCC3)c(=O)n3ccccc23)CC1 — remaining binding (cell-free assay, competition with immobilised ligand; 1 µM): 85%
C[C@H]1CCN(c2nccc(-c3cnn4ncccc34)n2)C1 — remaining binding (binding; 1 µM): 79%
O=C(N1CCS(=O)(=O)CC1)N1C[C@H](c2ccc(OC(F)(F)F)cc2)C[C@H](c2nc(C3CC3)no2)C1 — remaining binding (cell-free assay, competition with immobilised ligand; 1 µM): 100%
COc1ncc2cc3ccccc3nc2c1C#N — remaining binding (cell-free assay, competition with immobilised ligand; 5 µM): 100%
COc1ccnn2ncc(-c3ccnc(N(C)C)n3)c12 — remaining binding (binding; 1 µM): 82%
O=C(c1ccc(Nc2nccc(-c3cc4ccccc4s3)n2)cc1)N1CCC(N2CCCC2)CC1 — remaining binding (binding, competition with immobilised ligand; 1 µM): 64%
CN(C)C(=O)Cn1cc(-c2nc([C@@](C)(c3ccc(-c4cnc(N)nc4)cc3)C3CC3)no2)cn1 — remaining binding (cell-free assay, competition with immobilised ligand; 1 µM): 80%
Cc1cnn2ncc(-c3ccnc(N(C)C)n3)c2c1 — remaining binding (binding; 1 µM): 95%
O=C(Nc1c[nH]nc1C(=O)NC1CCNCC1)c1cc(F)cc(F)c1 — remaining binding (binding, competition with immobilised ligand; 1 µM): 100%
C=CC(=O)N1CCC(C(=O)NCC(=O)N2CCN(c3nc(-c4cnc(N)nc4C(F)F)nc(N4CCOCC4)n3)CC2)CC1 — remaining binding (binding, competition with immobilised ligand; 1 µM): 89%
C[C@@H]1CN(c2cc(-c3n[nH]c4ccc(OC5(C)CC5)cc34)ncn2)C[C@H](C)O1 — remaining binding (cell-free assay, competition with immobilised ligand; 0.1 µM): 91%
O=C(c1ccc(Nc2ncc(Cl)c(-c3ccc(Cl)s3)n2)cc1)N1CCC(N2CCCC2)CC1 — remaining binding (binding, competition with immobilised ligand; 1 µM): 66%
CCN1CCN(Cc2ccc(C(=O)Nc3ccc(C)c(Oc4ccc5c(c4)CC(=O)N5)c3)cc2C(F)(F)F)CC1 — remaining binding (binding, competition with immobilised ligand; 1 µM): 100%
O=C(NCCCN1CCOCC1)c1ccc(Nc2nccc(-c3cc4ccccc4s3)n2)cc1 — remaining binding (binding, competition with immobilised ligand; 1 µM): 33%
COc1cnc(Nc2cccc(S(N)(=O)=O)c2)nc1N1CCN(c2ccccc2)C(=O)C1 — remaining binding (binding, competition with immobilised ligand; 1 µM): 100%
CN(C)c1ncc(F)c(-c2cnn3ncccc23)n1 — remaining binding (binding; 1 µM): 69%
CNC(=O)Nc1ccc2c(c1)[C@@]1(CC2)OC(=O)N(CC(=O)N(Cc2ccc(F)cc2)[C@@H](C)C(F)(F)F)C1=O — remaining binding (cell-free assay, competition with immobilised ligand; 1 µM): 100%
CN(C)c1nccc(-c2cnn3ncccc23)n1 — remaining binding (binding; 1 µM): 86%
O=C(NCCCC1CCCCC1)c1ccc(CNC(=O)c2cnn(-c3ccccc3)c2C(F)(F)F)cc1 — remaining binding (cell-free assay, competition with immobilised ligand; 0.1 µM): 100%
COc1cnc(Nc2cccc(S(N)(=O)=O)c2)nc1N1CCN(c2ccccc2)CC1 — remaining binding (binding, competition with immobilised ligand; 1 µM): 82%
